CHOP inh: inhibitors of CHOP induction in ER stress response | inhibition, % at 10 µM | CHO-K1 CHOP-promoter luciferase, tunicamycin-induced, 15-18 h | AID 2732 | 220,000 compounds, 3.8% hits;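 active means compounds that reduced the stress-induced luciferase reporter signal by more than about 70% of percent inhibition, limit read from the data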;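 further: 0% = tunicamycin plus vehicle and 100% = wells without tunicamycin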
697 NFkB inh: inhibitors of the PMA/ionomycin-induced NF-kB reporter in 697 B cells | 697 B-cell NF-kB luciferase reporter, 16 h | inhibition, % at 4 µM | 330,000 compounds, 0.33% hits | AID 435022; in the data active means inhibition above about 35%
UPR XBP1 act: adaptive UPR (XBP1) activation; CHO-XBP1 luciferase reporter, IRE1-XBP1 UPR activation, luminescence; percent of tunicamycin response, DMSO as zero; activation, % at 20 µM; 330,000 compounds, 0.33% hits;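 active means versus positive control, 20 µM dose yields 30% or more activation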;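 further: 100% = tunicamycin at 10 µg/mL and 0% = DMSO only wells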
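Assay system: CHO-XBP1 luciferase reporter cells; Schedule: 6 h treatment, 37 °C; Detection: glow luminescence from Steady-Glo reagent; Benchmarks: high control tunicamycin 10 µg/mL final, low control DMSO vehicle only.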
Jurkat NFkB inh: lowers PMA/ionomycin-induced NF-kB signal in Jurkat cells; PMA/ionomycin-induced NF-kB luciferase reporter, luminescence; inhibition, % at 4 µM; 330,000 compounds, 0.53% hits; in the data active means inhibition above about 50%
CHOP UPR activ: apoptotic UPR (CHOP) activation | CHO-CHOP luciferase reporter, luminescence; percent of tunicamycin response over DMSO baseline | activation, % at 10 µM | 330,000 compounds, 0.34% hits;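 active means at 10 µM dose, activation of 40% or more, normalized to positive control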;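 further: 100% = tunicamycin at 10 µg/mL and 0% = DMSO alone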
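Assay system: CHO-CHOP cells, stable luciferase reporter of PERK-eIF2a-CHOP signalling / Buffer or medium: F12 plus 10% serum / Compound dosing: one dose, 10 µM in 0.5% DMSO / Times: 6 h compound treatment, 37 °C / Technique: luciferase luminescence / Read-out: % reporter activation, DMSO baseline versus tunicamycin full activation / Benchmarks: tunicamycin and DMSO controls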
XBP1 UPR conf: confirmation of adaptive unfolded protein response (XBP1) activators | shares compounds with UPR XBP1 act | CHO-XBP1 IRE1-XBP1 luciferase reporter, luminescence | activation, % at 20 µM | 1,000 compounds, 63% hits | AID 485299;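 active means reporter signal at least 30% of the positive control's activation in two or more of four replicate wells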;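 further: plate controls were DMSO negative control for no effect and tunicamycin 10 µg/mL positive control for full effect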
* hit, by the source's call; . = not tested or not shown. Only a selection was taken, and hits are over-represented in it overall.

SMILES	CHOP inh	697 NFkB inh	UPR XBP1 act	Jurkat NFkB inh	CHOP UPR activ	XBP1 UPR conf
CC1(C)Cc2c(c(N3CCOCC3)nc3sc4c(NCc5ccccc5)nnnc4c23)CS1	45	27	137*	1	8	14
NC(=O)c1ccc(Cc2ncc(C(F)(F)F)cc2Cl)s1	5	6	-1	-15	-1	.
Cn1nccc1C(=O)N(CCN1CCCCC1)CC1CCCN(C2CCCC2)C1 (centres undefined)	.	-13	-6	-42	4	.
CC(=O)OCC1OC(OCc2cn(C[C@H]3CC[C@H](Cn4cc(COC5OC(COC(C)=O)C(OC(C)=O)C(OC(C)=O)C5OC(C)=O)nn4)O3)nn2)C(OC(C)=O)C(OC(C)=O)C1OC(C)=O (some centres undefined)	.	11	1	14	-1	.
Cn1c(/C=C/c2ccc(Cl)cc2Cl)c([N+](=O)[O-])c(=O)n(C)c1=O	.	-13	38*	8	26	39*
Clc1ccc(OCCSc2ncccn2)c2ccccc12	65	-23	4	-32	2	.
O=[N+]([O-])c1cc(-c2ccc(/C=N/c3nc4ccccn4c3-c3ccco3)o2)ccc1Cl	91*	-10	101*	-21	18	98*
COc1cc(C(=O)Nc2cc(-c3nc4cc(C)ccc4o3)ccc2C)cc(OC)c1OC	34	-153	131*	-81	19	96*
COc1cc(NC(=O)c2cccs2)ccc1NC(=O)c1cc2ccccc2o1	91*	-15	69*	4	38	37*
CCn1c(SCC(=O)N2CCN(c3ccccc3)CC2)nc2c([nH]c3ccccc32)c1=O	.	12	32*	3	18	30
Cc1cc(C(=O)Nc2cnc3ccccc3c2)ccc1[N+](=O)[O-]	-20	-40	4	-116	2	.
CC1CCN(Cc2c(C(=O)N/N=C/c3ccc(C(C)C)cc3)nnn2-c2nonc2N)CC1	.	-2	36*	14	3	74*
CCOc1ccc(NC(=O)C(Cc2ccccc2)N2C(=O)c3cccc4cccc(c34)C2=O)cc1 (centres undefined)	-6	7	65*	7	19	69*
Cc1nc2c(N=Nc3ccccc3F)c(N)nn2c(N)c1C#N	2	-15	44*	-30	15	21
CC(=O)/C(=N\Nc1ccccc1)Sc1cccc2cccnc12	15	-17	1	4	1	.
COC(=O)Cn1cc(/C=N/NC(=O)COc2cccc3cccnc23)c2ccccc21	31	-6	3	6	-1	.
COc1ccc(OC)c(NC(=O)c2oc3ccccc3c2NC(=O)C2CC2)c1	.	0	60*	10	1	40*
O=c1c(Cl)c(Nc2cccc(Cl)c2)cnn1-c1nc2ccccc2s1	-2	-109	-1	-86	2	.
Fc1ccc(-c2nnc3ccc(N4CCCC4)nn23)cc1	-9	9	5	5	0	.
Cn1c(-c2ccccc2)c(/C=N/NC(=O)c2ccc(O)cc2)c2ccccc21	52	-42	35*	-32	11	63*
COc1ccc(C2C(C#N)=C(C)NC3=C2C(=O)c2ccccc23)cc1 (centres undefined)	11	-2	2	3	1	.
CCCCCC(=O)N/N=C/c1ccc([N+](=O)[O-])o1	-39	-7	2	2	1	.
Cc1cccc(C(=O)Nc2ccc(C(=O)N/N=C/c3ccco3)cc2)c1	.	15	-3	-7	1	.
Cc1ccc2nc(-c3ccc(NS(=O)(=O)c4c(C)n(C)c(=O)n(C)c4=O)cc3)sc2c1	37	-76	0	-126	5	.
Brc1cc(Br)c2ncnc(N3CCCCC3)c2c1	66	-9	59*	10	-1	41*
SMILES	CHOP inh	697 NFkB inh	UPR XBP1 act	Jurkat NFkB inh	CHOP UPR activ	XBP1 UPR conf
C#CCOCCOCCOCCNc1nc(N2CCN(C(=O)CCCCCCCCCCNC(=O)[C@H](CCCCN)n3cc(C[C@@H](C)CC)nn3)CC2)nc(N2CCN(C(=O)CCCCCCCCCCNC(=O)[C@H](CCCN=C(N)N)n3cc(C[C@@H](C)CC)nn3)CC2)n1	.	-48	31*	-12	12	29*
Cc1c(N(C(=O)c2ccccn2)C2(C(=O)NC3CCCCC3)CCCCC2)c(=O)n(-c2ccccc2)n1C	-5	-15	1	-12	1	.
COc1ccc([C@@]2(O)c3c(ccc(CC=C(C)C)c3O)NC(=O)[C@@H]2OC)cc1	11	12	-1	10	-1	.
CN(C)S(=O)(=O)c1cccc(NC(=S)N/N=C/c2cccc(O)c2)c1	10	-1	1	-5	1	.
COC(=O)N=Nc1c(O)n(Cc2ccccc2)c2ccccc12	7	3	0	8	2	.
Cc1[nH]c(C(=O)N/N=C/c2ccc(C(=O)O)cc2)c(C)c1C(=O)N/N=C/c1ccc(C(=O)O)cc1	5	10	-1	-9	-1	.
COc1cccc(-c2sc3ccccc3c2-c2ccc(OCCN3CCCC3)cc2)c1	.	12	25	4	3	.
CC1=CC(C)[C@H](/C=N/n2c(=O)[nH]c3c([nH]c4ccc(C)cc43)c2=O)C(C)C1 (some centres undefined)	26	12	87*	6	3	99*
O=C(N/C(=C/c1ccc(F)cc1)C(=O)N1CCCCC1)c1ccco1	.	15	-1	8	-1	.
COc1ccc(C(=O)NCC(c2ccco2)N(C)C)cc1S(=O)(=O)NCc1ccc(Cl)cc1 (centres undefined)	.	18	-1	4	0	.
O=S(=O)(c1ccc2nc(-c3ccccc3)[nH]c2c1)N1CCN(c2ccc(Cl)cc2)CC1	105*	-17	90*	6	20	115*
Cc1cc(C)nc(NS(=O)(=O)c2ccc(NC(=O)c3cc4c(=O)n5cccc(C)c5nc4n3C)cc2)n1	.	0	101*	14	10	4
COc1ccc(C(=O)/C=C/c2ccc(O)cc2)c(O)c1C/C=C(\C)CCC=C(C)C	.	-7	83*	11	11	31*
COc1ccc(C(=O)NC(=S)Nc2cc3oc4ccccc4c3cc2OC)cc1	78*	4	34*	-10	27	11
CC(C)c1cccc(-c2ccc3c(c2)S(=O)(=O)c2cccc(C(=O)NC4CCCC4)c2C3=O)c1	.	29	33*	17	13	26
CC(=O)n1c(-c2ccccc2)c(CO)c2ccccc21	.	8	5	1	-1	.
COc1ccc2[nH]c3nc(SCc4nnc(-c5ccc(C)cc5)o4)nnc3c2c1	20	5	71*	16	7	190*
COC(=O)c1ccc(-c2ccc(/C=N/NC(=O)Cc3nnc(N)s3)o2)cc1	-8	-18	-2	-31	1	.
Cc1ccc(Nc2nc3ccc(Cl)cc3n3cnnc23)cc1F	.	16	32*	16	2	48*
COCCn1c(-c2ccc(SC)cc2)nc2c1c(=O)[nH]c(=O)n2CC(C)C	.	-5	4	-9	1	.
CCOC(=O)c1c(Nc2ccc(Cl)cc2)sc(/C=C2\C=Nc3ccccc32)c1O	76*	-24	38*	-7	4	15

Assay outcomes as filed in PubChem.
